Assay results reported in ChEMBL document CHEMBL3286129, “Optimization of peptidomimetic boronates bearing a P3 bicyclic scaffold as proteasome inhibitors” (Eur J Med Chem, 2014).
pKi: −log10 of the molar value. Activity calls are given as the source filed them. The rule behind the calls is not given here.

What was measured:
[1] = tested on: NCI-H322M; assay: Growth inhibition of human NCI-H322M cells; assay type: functional; conditions: for CC50: read-out: LC50 (the source's name)
[2] = tested on: COLO 205; assay: Growth inhibition of human COLO205 cells; assay type: functional; conditions: for CC50: read-out: LC50 (the source's name)
[3] = tested on: KM12; assay: Growth inhibition of human KM12 cells; assay type: functional
[4] = tested on: SF-268; assay: Growth inhibition of human SF268 cells; assay type: functional
[5] = Growth inhibition of human SF295 cells; assay type: functional; conditions: SF-295
[6] = tested on: U-251; assay: Growth inhibition of human U251 cells; assay type: functional; conditions: for CC50: read-out: LC50 (the source's name)
[7] = tested on: M14; assay: Growth inhibition of human M14 cells; assay type: functional
[8] = tested on: SK-MEL-2; assay: Growth inhibition of human SK-MEL-2 cells; assay type: functional
[9] = Growth inhibition of human UACC257 cells; assay type: functional; conditions: for GI50 / TGI: UACC-257
[10] = Growth inhibition of human UACC62 cells; assay type: functional; conditions: UACC-62
[11] = Growth inhibition of human OVCAR3 cells; assay type: functional; conditions: OVCAR-3
[12] = Growth inhibition of human OVCAR5 cells; assay type: functional; conditions: OVCAR-5
[13] = Growth inhibition of human OVCAR8 cells; assay type: functional; conditions: for GI50 / TGI: OVCAR-8; for CC50: OVCAR-8, read-out: LC50 (the source's name)
[14] = Growth inhibition of human NCI-ADR-RES cells; assay type: functional
[15] = tested on: 786-0; assay: Growth inhibition of human 786-0 cells; assay type: functional; conditions: for CC50: read-out: LC50 (the source's name)
[16] = tested on: A498; assay: Growth inhibition of human A498 cells; assay type: functional
[17] = Growth inhibition of human RXF393 cells; assay type: functional; conditions: for GI50 / TGI: RXF 393; for CC50: RXF 393, read-out: LC50 (the source's name)
[18] = tested on: SN12C; assay: Growth inhibition of human SN12C cells; assay type: functional; conditions: for CC50: read-out: LC50 (the source's name)
[19] = tested on: PC-3; assay: Growth inhibition of human PC3 cells; assay type: functional; conditions: for CC50: read-out: LC50 (the source's name)
[20] = tested on: DU-145; assay: Growth inhibition of human DU145 cells; assay type: functional; conditions: for CC50: read-out: LC50 (the source's name)
[21] = Growth inhibition of human Hs 578T cells; assay type: functional; conditions: for CC50: read-out: LC50 (the source's name)
[22] = molecular target: T1, Proteasome Macropain subunit MB1 (Homo sapiens) (UniProt P28074); assay: Inhibition of chymotrypsin-like activity of 20S proteasome in human erythrocytes using Suc-Leu-Leu-Val-Tyr-AMC as substrate at 20 uM by fluorescence assay relative to control
T1 sequence (whole entry): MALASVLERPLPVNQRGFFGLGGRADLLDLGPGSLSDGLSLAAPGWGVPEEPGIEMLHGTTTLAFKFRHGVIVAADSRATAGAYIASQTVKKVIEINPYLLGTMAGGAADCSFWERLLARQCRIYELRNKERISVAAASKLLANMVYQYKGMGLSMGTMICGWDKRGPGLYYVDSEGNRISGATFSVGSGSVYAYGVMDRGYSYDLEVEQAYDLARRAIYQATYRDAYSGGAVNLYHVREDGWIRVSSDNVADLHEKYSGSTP
Summary of the method: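 Single inhibitor concentration, equivalent DMSO as negative control. AMC fluorescence read at ex 380/em 460 nm; percent inhibition of ChT-L activity.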

[23] = molecular target: T2, Proteasome Macropain subunit MB1 (Homo sapiens, UniProt P28074); assay: Inhibition of chymotrypsin-like activity of 20S proteasome in human erythrocytes using Suc-Leu-Leu-Val-Tyr-AMC as substrate by fluorescence assay; conditions: read-out: Ki
T2 sequence (P28074 whole entry): T1 sequence (whole entry)

[24] = molecular target: Proteasome Macropain subunit (Homo sapiens) (UniProt P49721); assay: Inhibition of trypsin-like activity of 20S proteasome in human erythrocytes using Boc-Leu-Arg-Arg-AMC as substrate by fluorescence assay; assay type: cell-based
Sequence of Proteasome Macropain subunit (Homo sapiens) (P49721 whole entry): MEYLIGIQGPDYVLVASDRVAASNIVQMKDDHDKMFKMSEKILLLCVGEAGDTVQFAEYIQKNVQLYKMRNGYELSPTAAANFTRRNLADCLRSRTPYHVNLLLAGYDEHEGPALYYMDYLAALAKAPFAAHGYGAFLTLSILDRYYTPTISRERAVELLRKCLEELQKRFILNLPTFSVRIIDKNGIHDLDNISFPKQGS
Summary of the method: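 Human 20S proteasome 0.0025 mg/mL at 30 °C in 50 mM Tris pH 7.4, 50 mM NaCl, 0.5 mM EDTA, 0.03% SDS, 7.5% DMSO. Varied inhibitor concentrations; AMC release monitored continuously for 10 min, ex 380/em 460 nm. Ki derived from progress-curve IC50 fit.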

[25] = molecular target: Chymotrypsinogen A (Bos taurus, UniProt P00766); assay: Inhibition of bovine pancreatic alpha-chymotrypsin using Suc-Leu-Leu-Val-Tyr-AMC as substrate by fluorescence assay; conditions: read-out: Ki
Summary of the method: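 Enzyme incubated at 20 °C in 50 mM Tris pH 8.0, 100 mM NaCl, 5 mM EDTA, 7.5% DMSO with varied inhibitor concentrations. Substrate hydrolysis followed for 10 min. Ki from progress curves; mean of three determinations.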

[26] = Cytotoxicity against human leukemia cells assessed as cell growth at 10 uM relative to control; assay type: functional; conditions: read-out: Activity
Summary of the method: (§1)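 Single-concentration screen against a panel of human cancer cell lines. Each value is the mean percent growth across the cell lines of that tumour subpanel.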

[27] = Cytotoxicity against human NSCLC cells assessed as cell growth at 10 uM relative to control; assay type: functional; conditions: read-out: Activity; summary of the method: as §1
[28] = Cytotoxicity against human ovarian cancer cells assessed as cell growth at 10 uM relative to control; assay type: functional; conditions: Cancer cell lines, read-out: Activity; summary of the method: as §1
[29] = Cytotoxicity against human renal cancer cells assessed as cell growth at 10 uM relative to control; assay type: functional; conditions: Cancer cell lines, read-out: Activity; summary of the method: as §1
[30] = Cytotoxicity against human prostate cancer cells assessed as cell growth at 10 uM relative to control; assay type: functional; conditions: Cancer cell lines, read-out: Activity; summary of the method: as §1
[31] = Cytotoxicity against human breast cancer cells assessed as cell growth at 10 uM relative to control; assay type: functional; conditions: Cancer cell lines, read-out: Activity; summary of the method: as §1
[32] = tested on: CCRF-CEM; assay: Growth inhibition of human CCRF-CEM cells; assay type: functional; conditions: for CC50: read-out: LC50 (the source's name)
[33] = tested on: RPMI-8226; assay: Growth inhibition of human RPMI8226 cells; assay type: functional; conditions: for CC50: read-out: LC50 (the source's name)
[34] = tested on: HOP-62; assay: Growth inhibition of human HOP62 cells; assay type: functional; conditions: for CC50: read-out: LC50 (the source's name)
[35] = Growth inhibition of human HOP92 cells; assay type: functional; conditions: for GI50 / TGI: HOP-92; for CC50: HOP-92, read-out: LC50 (the source's name)

CC(C)C[C@H](NC(=O)CCn1ccc2ccc(Br)cc2c1=O)B(O)O
GI50 [1]: > 100 µM
TGI [1]: > 100 µM
CC50 [1]: > 100 µM
GI50 [2]: 0.85 µM
TGI [2]: > 100 µM
CC50 [2]: > 100 µM
GI50 [3]: 1.33 µM
LC50 [3]: > 100 µM
TGI [3]: 4.38 µM
GI50 [4]: 0.7 µM
LC50 [4]: > 100 µM
TGI [4]: 3.85 µM
GI50 [5]: 0.58 µM
LC50 [5]: 75.5 µM
TGI [5]: 4.51 µM
GI50 [6]: 1.18 µM
TGI [6]: > 100 µM
CC50 [6]: > 100 µM
GI50 [7]: 0.36 µM
LC50 (concentration killing 50% of cells) [7]: > 100 µM
TGI [7]: 3.88 µM
GI50 [8]: 0.46 µM
LC50 [8]: > 100 µM
TGI [8]: 4.56 µM
GI50 [9]: 0.73 µM
TGI [9]: 2.86 µM
GI50 [10]: 0.46 µM
LC50 (concentration killing 50% of cells) [10]: 28.5 µM
TGI [10]: 2.44 µM
GI50 [11]: 0.33 µM
LC50 (concentration killing 50% of cells) [11]: 10.6 µM
TGI [11]: 1.21 µM
GI50 [12]: 3.15 µM
LC50 [12]: > 100 µM
TGI [12]: 97.3 µM
GI50 [13]: 3.64 µM
TGI [13]: > 100 µM
CC50 [13]: > 100 µM
GI50 [14]: 17.4 µM
LC50 [14]: > 100 µM
TGI [14]: > 100 µM
GI50 [15]: 0.82 µM
TGI [15]: > 100 µM
CC50 [15]: > 100 µM
GI50 [16]: 0.13 µM
LC50 [16]: > 100 µM
TGI [16]: 0.74 µM
GI50 [17]: 0.28 µM
TGI [17]: 0.88 µM
CC50 [17]: 5.39 µM
GI50 [18]: 1.5 µM
TGI [18]: 11.5 µM
CC50 [18]: > 100 µM
GI50 [19]: 4.19 µM
TGI [19]: > 100 µM
CC50 [19]: > 100 µM
GI50 [20]: 0.71 µM
TGI [20]: > 100 µM
CC50 [20]: > 100 µM
GI50 [21]: 0.43 µM
TGI [21]: 6.2 µM
CC50 [21]: > 100 µM
inhibition [22]: > 40%
pKi [23]: 7.22
inhibition [24]: inactive
pKi [25]: 4.63
growth at 10 µM [26]: 0.02%
growth at 10 µM [27]: 8.79%
growth at 10 µM [28]: 38.8%
growth at 10 µM [29]: -4%
growth at 10 µM [30]: 34.5%
growth at 10 µM [31]: 2.31%
GI50 [32]: 0.43 µM
TGI [32]: > 100 µM
CC50 [32]: > 100 µM
GI50 [33]: 0.32 µM
TGI [33]: > 100 µM
CC50 [33]: > 100 µM
GI50 [34]: 2.63 µM
TGI [34]: 9.29 µM
CC50 [34]: > 100 µM
GI50 [35]: 1.34 µM
TGI [35]: 5.61 µM
CC50 [35]: > 100 µM

CC(C)C[C@H](NC(=O)Cn1ccc2ccc(Br)cc2c1=O)B(O)O
GI50 [1]: > 100 µM
TGI [1]: > 100 µM
CC50 [1]: > 100 µM
GI50 [2]: 2.83 µM
TGI [2]: > 100 µM
CC50 [2]: > 100 µM
GI50 [3]: 3.55 µM
LC50 [3]: > 100 µM
TGI [3]: 17.3 µM
GI50 [4]: 3.76 µM
LC50 [4]: > 100 µM
TGI [4]: 31.9 µM
GI50 [5]: 2.03 µM
LC50 [5]: 86.4 µM
TGI [5]: 15.9 µM
GI50 [6]: 5.56 µM
TGI [6]: > 100 µM
CC50 [6]: > 100 µM
GI50 [7]: 1.25 µM
LC50 (concentration killing 50% of cells) [7]: > 100 µM
TGI [7]: 6.73 µM
GI50 [9]: 0.94 µM
TGI [9]: 4.51 µM
CC50 ([9]; UACC-257, read-out: LC50 (the source's name)): > 100 µM
GI50 [10]: 1.86 µM
LC50 (concentration killing 50% of cells) [10]: 97 µM
TGI [10]: 10.4 µM
GI50 [11]: 0.6 µM
LC50 (concentration killing 50% of cells) [11]: > 100 µM
TGI [11]: 3.95 µM
GI50 [13]: 3.53 µM
TGI [13]: > 100 µM
CC50 [13]: > 100 µM
GI50 [14]: 21.5 µM
LC50 [14]: > 100 µM
TGI [14]: > 100 µM
GI50 [15]: 4.06 µM
TGI [15]: > 100 µM
CC50 [15]: > 100 µM
GI50 [16]: 0.1 µM
LC50 [16]: 28.6 µM
TGI [16]: 0.58 µM
GI50 [17]: 0.43 µM
TGI [17]: 1.77 µM
CC50 [17]: 5.99 µM
GI50 [18]: 3.52 µM
TGI [18]: 55.2 µM
CC50 [18]: > 100 µM
GI50 [19]: 6.31 µM
TGI [19]: > 100 µM
CC50 [19]: > 100 µM
GI50 [20]: 6.05 µM
TGI [20]: > 100 µM
CC50 [20]: > 100 µM
GI50 [21]: 2.94 µM
TGI [21]: 75.1 µM
CC50 [21]: > 100 µM
inhibition [22]: > 40%
pKi [23]: 7.28
inhibition [24]: inactive
pKi [25]: 6.54
growth at 10 µM [26]: 0.57%
growth at 10 µM [27]: 22%
growth at 10 µM [28]: 37.5%
growth at 10 µM [29]: -8.89%
growth at 10 µM [30]: 42.9%
growth at 10 µM [31]: 2.23%
GI50 [32]: 0.44 µM
TGI [32]: > 100 µM
CC50 [32]: > 100 µM
GI50 [33]: 0.32 µM
TGI [33]: > 100 µM
CC50 [33]: > 100 µM
GI50 [34]: 4.94 µM
TGI [34]: 27.6 µM
CC50 [34]: > 100 µM
GI50 [35]: 2.56 µM
TGI [35]: 8.7 µM
CC50 [35]: > 100 µM
